Measurements collected from several papers.

Compound	system	conditions	bioavailability [%]
COc1nc(-c2cc(C)c(N[C@@H](C)c3c(F)cc(F)cc3F)nn2)ccc1-n1cnc(C)c1	male CD-1 mouse, plasma	oral, 5 mg/kg, single dose	63.7
Cc1nc2ccccc2n1Cc1ccc(C(=O)NO)cc1F	male CD-1 mouse, plasma	oral, 30 mg/kg	~21
CCN1CC(=O)NC(CC(C)C)C(=O)N(C)C(C)C(=O)NC(CC(C)C)C(=O)N2CCCC2C(=O)N(CC2CCOCC2)CC(=O)NC(CC(C)C)C(=O)N(C)C(C)C(=O)NC(C)C(=O)N2CCCC2C1=O (stereo not shown)	mouse, plasma	oral, 200 mg/kg	50
CCc1cc(OC)c2nccc(N3CCc4c(cc(Cn5ccnc5)cc4-c4cn(C)nc4C(F)(F)F)C3=O)c2c1	male CD-1 mouse, plasma	oral, 50 mg/kg	194
CC(C)c1cnn2c(NCc3ccccc3)cc(NC[C@H]3CCNC[C@@H]3O)nc12	male CD-1 mouse, plasma	oral, 10 mg/kg	30
O=C(NCCN1CCCC1)c1cc(-c2ccc(CN3CCOCC3)cc2)nc2ccc(F)cc12	female NMRI mouse, blood	oral, 3 mg/kg	74
O=C(NCC1CC1)c1cc(N2CC[C@H](O)C2)nc(N2CCC[C@@H](c3ccccc3)C2)n1	mouse, plasma	oral, 10 mg/kg	25
Cc1c(C(=O)Nc2ccc(F)c(Cl)c2)sc(N)c1C(N)=O	male CD-1 mouse, plasma	oral, 10 mg/kg	46
Nc1ccc(-c2ccc3ncc4ccc(=O)n(-c5cccc(C(F)(F)F)c5)c4c3c2)cn1	male Swiss mouse, plasma	oral, 10 mg/kg	54
CSc1cc(Oc2ccnc3[nH]c(=O)cnc23)ccc1NC(=O)Nc1cc(C(C)(C)C)nn1-c1ccccc1	BALB/c mouse, plasma	oral, 10 mg/kg	58
CC[C@H](C)[C@@H]1NC(=O)[C@@](C)(NC(=O)[C@H](CCCNC(=N)N)NC(=O)[C@H](CC(C)C)NC(=O)[C@@H](NC(=O)[C@H](CCC(N)=O)NC(=O)[C@H](CC(C)C)NC(C)=O)[C@@H](C)O)CCCC=CCCC[C@@](C)(C(=O)N[C@@H](CC(C)C)C(=O)N[C@@H](Cc2ccc3ccccc3c2)C(N)=O)NC(=O)[C@H](CCCNC(=N)N)NC(=O)[C@H](CCC(N)=O)NC1=O	male BALB/c mouse, plasma	intraperitoneal, 5 mg/kg	81.1
N[C@@H](CSSC[C@H](N)C(=O)O)C(=O)O	Kunming mouse, plasma	oral, 50 mg/kg	15.1
Cc1ccc2cncc(N3CCc4c(cc(Cn5ccnc5)cc4-c4cn(C)nc4C(F)(F)F)C3=O)c2c1	male CD-1 mouse, plasma	oral, 10 mg/kg	35
CCN1CCN(Cc2cc(NC(=O)c3ccc(C)c(-c4ccc5nc(NC(=O)C6CC6)cn5n4)c3)cc(C(F)(F)F)c2)CC1	Swiss mouse, plasma	oral, 10 mg/kg	4
c1ccc2[nH]c(CNc3nc(N4CCOCC4)nc4c3ncn4-c3ccsc3)nc2c1	mouse, plasma	intravenous, 1 mg/kg	0
CCc1ccc(Cc2cc([C@@H]3O[C@H](CO)[C@@H](O)[C@H](O)[C@H]3O)cc3c2CCC3)cc1	male C57BL/6 mouse, plasma	oral, 0.3 mg/kg	> 100
CN[C@@H](C)C(=O)N[C@H]1CN(C(=O)CC(C)C)CC[C@H]2CC[C@@H](C(=O)NC(c3ccccc3)c3ccccc3)N2C1=O	SCID mouse, plasma	oral, 100 mg/kg, tumour-bearing	42.7
Oc1ccc(-c2nc(-c3ccc(Oc4ccc(C(F)(F)F)cc4)cc3)no2)cc1	female CD-1 mouse, plasma	oral, 50 mg/kg	100
CC(C)(NC(=O)O[C@@H]1CN2CCC1CC2)c1csc(-c2ccc(F)cc2)n1	CD-1 mouse, plasma	oral, 10 mg/kg	74
COc1cc(OC)c2nccc(N3CCc4c(cc(Cn5ccnc5)cc4-c4cn(C)nc4C(F)(F)F)C3=O)c2c1	male CD-1 mouse, plasma	oral, 50 mg/kg	452
N#C[C@@]1(c2ccc3c(N)ncnn23)O[C@H](CO)[C@@H](O)[C@H]1O	male CD-1 mouse, plasma	oral, 10 mg/kg	57
CCc1cc(C(=O)NC)c2nccc(N3CCc4c(cc(Cn5ccnc5)cc4-c4cn(C)nc4C(F)(F)F)C3=O)c2c1	male CD-1 mouse, plasma	oral, 50 mg/kg	175
N#Cc1ccc(/C=C/c2nc3ccccc3c(=O)n2-c2cccc(C(=O)O)c2)cc1	mouse, plasma	oral, 10 mg/kg, single dose	50
COc1ccc2nccc(N3CCc4c(cc(Cn5ccnc5)cc4-c4cn(C)nc4C(F)(F)F)C3=O)c2c1	male CD-1 mouse, plasma	oral, 50 mg/kg	110
OC[C@H]1O[C@@H](c2ccc(Cl)c(Cc3ccc(O[C@H]4CCOC4)cc3)c2)[C@H](O)[C@@H](O)[C@@H]1O	CD-1 mouse, plasma	oral, 10 mg/kg	25.6
